Data set [1] addresses T1, full length TDP-43 (Homo sapiens, UniProt Q13148). Put plainly: Inhibition of bt-TG12 binding to full length TDP-43. The gist of the method:
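In the same Tris pH 7.0 buffer, GST-tagged full-length TDP-43 (1.6 nM) was preincubated 15-30 min at RT with test-compound dilutions. 1.0 nM biotinylated TG12 was then added for 2 hr at RT. Streptavidin Tb donor and anti-GST d2 acceptor (2.6 μg/mL) were added for 1 hr, then time-resolved fluorescence 665/620 ratio. IC50 from three-parameter dose-response fit; geometric means of four determinations.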

For data set [2], the target named is T1, full length TDP-43. Put plainly: Inhibition of UBQLN2 binding to full length TDP-43. The gist of the method: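 Test-compound dilutions were preincubated 15-30 min at room temperature with GST-tagged full-length TDP-43 (100 ng/mL, 1.6 nM) in 20 mM Tris pH 7.0, 2 mM MgCl₂, 0.05% CHAPS, 1% glycerol. HIS-UBQLN2 (100 ng/mL, 1.4 nM) was added for 2 hr at RT. Anti-GST Tb donor plus anti-HIS d2 acceptor were added for 1 hr. Read-out was TR-FRET 665/620 nm ratio (ex 330 nm). IC50 from three-parameter fit; geometric mean of four determinations.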

Data set [3] addresses T1, full length TDP-43. The data set can be described thus: Mode of inhibition of UBQLN2 binding to full length TDP-43. The gist of the method:
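Saturation series: GST-tagged full-length TDP-43 (100 ng/mL, 1.6 nM) with HIS-UBQLN2 (1.0–60 nM), plus oligonucleotide (0–1 μM) or test compound (0–32 μM), 2 hr at RT. Anti-GST/anti-HIS HTRF antibodies were added for 1 hr; nonspecific binding taken without TDP-43. Global nonlinear fits to mixed versus noncompetitive inhibition models compared by F-test; Ki from global model. Duplicates, repeated at least three times.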

Data set [4] deals with T2, C-terminal TDP-43 (261-414 aa) (Homo sapiens, UniProt Q13148). Put plainly: Mode of inhibition of UBQLN2 binding to C-terminal TDP-43. The gist of the method: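 GST-tagged C-terminal TDP-43 (261-414 aa, 4.6 nM) was incubated 2 hr at RT with a HIS-UBQLN2 concentration series, with no test compound or 1, 3.2, 10 or 32 μM. Anti-GST/anti-HIS HTRF antibodies were added for 1 hr, then TR-FRET ratio; nonspecific binding measured without TDP-43. Saturation isotherms globally fitted to a competitive inhibition model. Duplicates, repeated at least three times.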

The target in data set [5] is T2, C-terminal TDP-43 (261-414 aa). The data set can be described thus: UBQLN2 saturation binding to C-terminal TDP-43. Particulars: read-out: KD for UBQLN2 binding to C-terminal TDP-43, C-terminal TDP-43 (261-414 aa) 4.6 nM, n=4.
In data set [6] the target is T3, N-terminal TDP-43 (1-260 aa) (Homo sapiens, UniProt Q13148). The data set can be described thus: UBQLN2 saturation binding to N-terminal TDP-43. Particulars: N-terminal TDP-43 (1-260 aa) 2.2 nM, data not shown.
T3 sequence (Q13148 1-260): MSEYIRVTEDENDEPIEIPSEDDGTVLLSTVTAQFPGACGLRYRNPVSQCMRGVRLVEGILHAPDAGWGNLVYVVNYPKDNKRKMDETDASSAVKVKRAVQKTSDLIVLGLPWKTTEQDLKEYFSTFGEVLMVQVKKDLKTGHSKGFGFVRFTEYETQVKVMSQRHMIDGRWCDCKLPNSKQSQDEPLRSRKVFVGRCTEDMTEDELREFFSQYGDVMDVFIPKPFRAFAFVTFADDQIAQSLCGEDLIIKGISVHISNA
In data set [7] the target is T3, N-terminal TDP-43 (1-260 aa). Put plainly: Inhibition of bt-TG12 binding to N-terminal TDP-43. To be noted: 1.0 nM bt-TG12, N-terminal TDP-43 2.2 nM, n=3. The method in brief:
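GST-tagged N-terminal TDP-43 (1-260 aa; 100 ng/mL, 2.2 nM) was incubated 2 hr at RT with 1.0 nM biotinylated TG12 and either unlabeled oligonucleotide (1 pM–1 μM) or HIS-UBQLN2 (0.3 pM–0.3 μM). Streptavidin Tb donor plus anti-GST d2 acceptor (2.6 μg/mL) were added for 1 hr. Normalized to % bound (0% = 1.0 μM unlabeled TG12); IC50 from three-parameter fit. Duplicates, experiment repeated three times.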

Data set [8] addresses T1, full length TDP-43. Put plainly: Mode of inhibition of bt-TG12 binding to full length TDP-43. Particulars: F-test comparison of global fits with the mixed inhibition model. The gist of the method:
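Biotinylated TG12 (3–1300 pM) was incubated 2 hr at RT with GST-tagged full-length TDP-43 (1.6 nM), without or with HIS-UBQLN2 (1.0, 3.2, 10, 32 nM). Streptavidin Tb donor and anti-GST d2 acceptor (2.6 μg/mL) were added for 1 hr; nonspecific binding measured without TDP-43. Global nonlinear fits to mixed versus noncompetitive inhibition models compared by F-test. Duplicates, repeated at least three times.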

For data set [9], the target named is N-terminal 6XHIS tagged full length UBQLN2 (human, UniProt Q9UHD9 1-624). Put plainly: AlphaScreen or HTRF.
Chain of N-terminal 6XHIS tagged full length UBQLN2 (Q9UHD9 whole entry): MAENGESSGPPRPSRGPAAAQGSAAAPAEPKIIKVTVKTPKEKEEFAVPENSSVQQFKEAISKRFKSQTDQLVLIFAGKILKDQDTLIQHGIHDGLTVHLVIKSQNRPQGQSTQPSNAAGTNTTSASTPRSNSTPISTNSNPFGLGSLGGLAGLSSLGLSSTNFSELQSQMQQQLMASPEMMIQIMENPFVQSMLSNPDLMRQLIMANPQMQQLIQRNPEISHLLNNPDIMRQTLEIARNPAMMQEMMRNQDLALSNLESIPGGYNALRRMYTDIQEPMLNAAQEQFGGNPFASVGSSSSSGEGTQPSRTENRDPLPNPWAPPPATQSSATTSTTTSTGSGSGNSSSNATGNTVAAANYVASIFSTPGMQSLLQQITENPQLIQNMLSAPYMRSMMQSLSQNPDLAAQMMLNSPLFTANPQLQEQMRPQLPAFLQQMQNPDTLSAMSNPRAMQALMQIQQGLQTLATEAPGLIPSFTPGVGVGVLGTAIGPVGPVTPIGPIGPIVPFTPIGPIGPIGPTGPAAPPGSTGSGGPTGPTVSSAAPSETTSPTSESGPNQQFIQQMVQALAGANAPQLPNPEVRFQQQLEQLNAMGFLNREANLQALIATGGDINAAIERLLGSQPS

Data on five molecules can be found in publication PMC3960997 (Biochimica et biophysica acta, 2013).

By IC50 is commonly meant the concentration at which inhibition is half-maximal. The Ki is the dissociation constant of the complex between target and ligand, obtained from inhibition or displacement. Low values mean tighter binding, high ones weaker binding. One may read the Kd as the concentration at which binding is half-saturated.

A value given as a limit tells only on which side of the number the result lay.

T1 sequence (Q13148 whole entry): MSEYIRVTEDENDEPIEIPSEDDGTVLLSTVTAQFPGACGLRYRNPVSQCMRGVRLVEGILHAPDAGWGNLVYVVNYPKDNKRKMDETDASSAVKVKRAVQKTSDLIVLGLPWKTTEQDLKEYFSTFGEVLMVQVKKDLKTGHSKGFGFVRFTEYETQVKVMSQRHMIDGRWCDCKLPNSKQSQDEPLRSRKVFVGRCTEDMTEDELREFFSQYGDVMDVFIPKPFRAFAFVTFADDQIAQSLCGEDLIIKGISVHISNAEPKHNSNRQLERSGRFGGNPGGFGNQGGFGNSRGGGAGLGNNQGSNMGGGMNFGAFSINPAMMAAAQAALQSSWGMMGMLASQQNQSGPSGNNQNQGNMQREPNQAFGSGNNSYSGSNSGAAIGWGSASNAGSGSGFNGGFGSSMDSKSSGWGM

For the molecule “5′-CTGCTTTTTGCCTGTACTGGGTCTCTGTGGTT-3′ (DNA CTGCTTTTTGCCTGTACTGGGTCTCTGTGGTT; chemistry not given here) [TAR32, reference compound]”, the “Fold IC50 relative to TG12 for inhibition of nucleic acid binding” value with full length TDP-43 [1] (bt-TG12 binding to full length TDP-43) is ~ 10 fold. Moreover, in the data set with full length TDP-43 [1] (read-out: IC50 (95% CI) inhibition of bt-TG12 binding to full length TDP-43, 1.0 nM bt-TG12, TDP-43 1.6 nM, geometric mean of four determinations (Section 2.4)), the IC50 worked out at 16 nM.
For the molecule `COc1ccc(-c2cc(NCCCN(C)C)c3ccccc3n2)cc1` [AAQ1, (3-{[2-(4-methoxyphenyl)quinolin-4-yl]amino}propyl)dimethylamine], the IC50 is 1000 nM on full length TDP-43 [1] and 5500 nM on full length TDP-43 [2]. Also, at full length TDP-43 [2] (full length TDP-43), the “Fold less potent for inhibition of UBQLN2 binding compared to inhibition of nucleic acid binding to TDP-43” value is given as 5 fold. For the same molecule, the Ki on full length TDP-43 [3] was found to be 3400 nM; in data set [4], 4200 nM. The “Mode of inhibition of UBQLN2 binding to full length TDP-43” value on full length TDP-43 [3] (F-test comparison of global fits with the mixed inhibition model) is reported as “competitive”. The “Mode of inhibition of UBQLN2 binding to C-terminal TDP-43” value in [4] (C-terminal TDP-43 (261-414 aa)) is “competitive”.
As for `CN(C)CCN(C)c1cc(-c2ccccc2)nc2ccccc12` [AAQ2, N-[2-(dimethylamino)ethyl]-N-methyl-2-phenylquinolin-4-amine], the half-inhibitory concentration (IC50) on full length TDP-43 [1] and at full length TDP-43 [2] was over 100 nM throughout. At full length TDP-43 [1] (1.0 nM bt-TG12, TDP-43 1.6 nM), the “IC50 inhibition of bt-TG12 binding to TDP-43” value was “no activity”. For the same molecule, the “IC50 inhibition of UBQLN2 binding to TDP-43” value at full length TDP-43 [2] (1.4 nM UBQLN2, TDP-43 1.6 nM) is reported as “no activity”.
Turning to “UBQLN2: N-terminal 6XHIS tagged full length UBQLN2 protein, custom made by ProteinTech Group”, in data set [5], the dissociation constant Kd turned out to be 8.7 nM. In addition, the “UBQLN2 binding to N-terminal TDP-43” value in [6] is “unable to detect appreciable UBQLN2 binding”. In data set [7], the “IC50 for inhibition of bt-TG12 binding to N-terminal TDP-43” value is on record as “unable to inhibit”. The “Mode of inhibition of bt-TG12 binding to full length TDP-43” value with full length TDP-43 [8] is reported as “noncompetitive”.

B1: Human N-terminal GST tagged C-terminal TDP-43 (261-414 aa) (domain or fragment, UniProt Q13148 261-414, looked up)
chain: EPKHNSNRQLERSGRFGGNPGGFGNQGGFGNSRGGGAGLGNNQGSNMGGGMNFGAFSINPAMMAAAQAALQSSWGMMGMLASQQNQSGPSGNNQNQGNMQREPNQAFGSGNNSYSGSNSGAAIGWGSASNAGSGSGFNGGFGSSMDSKSSGWGM
As for B1, the Kd in data set [9] stood at 8.7 nM.
